From ChEMBL document CHEMBL3259550, “Polycyclic propargylamine and acetylene derivatives as multifunctional neuroprotective agents” (Eur J Med Chem, 2014)
Activity calls are given as the source filed them. The rule behind the calls is not given here.

How the values were obtained:
[1] = Antiapoptotic activity against serum deprivation-induced human SK-N-BE(2) cells assessed as improvement in cell health at 1 mM to 10 uM after 36 hrs incubation by DePsipher agent relative to 1.25% DMSO; assay type: functional
Method in brief: (§1)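 SK-N-BE(2) neuroblastoma cells grown in F12 with 10% FBS, Pen/Strep and fungizone at 37 °C. At 80% confluency they were serum-deprived for 24 h, then seeded at 1 x 10^6 cells per 2 mL serum-deprived medium containing compound in DMSO (1.25% v/v final). Cells were incubated 36 h, stained with DePsipher dye 20 min at 37 °C and run by flow cytometry (50 000 events; FL-1 green, FL-2 red). % viable = (Q1+Q2)/(Qtotal−Q3) x 100. Tests in triplicate.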

[2] = Antiapoptotic activity against serum deprivation-induced human SK-N-BE(2) cells assessed as viable cells at 10 uM after 36 hrs incubation by DePsipher agent relative to control; assay type: functional; method in brief: as §1
[3] = species: Papio papio; experiment: Inhibition of MAO-B in baboon liver mitochondrial fraction using MMTP substrate at 300 uM
[4] = Antiapoptotic activity against serum deprivation-induced human SK-N-BE(2) cells assessed as apoptotic cells at 1 mM to 10 uM after 36 hrs incubation by DePsipher agent relative to 1.25% DMSO; assay type: functional; method in brief: as §1
[5] = Antiapoptotic activity against serum deprivation-induced human SK-N-BE(2) cells assessed as improvement in cell health at 1 mM to 10 uM after 36 hrs incubation by DePsipher agent relative to non-induced cells; assay type: functional; method in brief: as §1

| Compound | Activity [1] | Activity [2] | inhibition [3] | Activity [4] | improvement in cell health [5] |
| --- | --- | --- | --- | --- | --- |
| C#CCN(Cc1ccccc1)C12CC3CC(CC(C3)C1)C2 | 9% | 70% | 20.1% |  |  |
| C#CCN(C)[C@H](C)Cc1ccccc1 |  | 77% | 93.3% |  |  |
| C#CC12OC3(O)C4C5CC(C6C5C3(C)C61)C42 (racemic) | 9% | 100% | inactive | 0.5% | Active |
| C#CCN |  | 79% | 19.9% |  |  |
| C#CCNC12OC3C4C5CC(C6C5C3(C)C61)C42 (racemic) | 9% | 97% | 11.7% |  | Active |
| c1ccc(CNC23OC4C5C6CC(C7C6C4C72)C53)cc1 (stereo not drawn) | 9% | 67% | 14.6% |  |  |
| C#CCN(CC#C)C12CC3CC(CC(C3)C1)C2 | 9% | 68% | 14% |  |  |
| COCCOC(=O)C1=C(C)NC(C)=C(C(=O)OC(C)C)C1c1cccc([N+](=O)[O-])c1 (stereo not drawn) |  | inactive |  |  |  |
| C#CCNC12OC3C4C5CC(C6C5C3C61)C42 (racemic) | 9% | 88% | inactive |  |  |
| OC1(C#Cc2ccccc2)C2C3CC4C5C3CC2C5C41 (racemic) | 9% | 98% | 73.3% | 2.8% | Active |
| C#CCN1C2C3C4CC5C6C4C2C6(C)C1(O)C53 (racemic) | 9% | 67% | 10.8% |  |  |
| C#CCN1C2C3C4CC5C6C4C2C6C1(O)C53 (racemic) | 9% | 93% | 5.83% |  | Active |
